T cruzi growth-1: blocks T. cruzi growth in NIH3T3 culture. T. cruzi beta-gal in NIH3T3, GalScreen luminescence, 90 h. inhibition, % at 8.34 µM. 77,000 tested, 5.9% active. AID 624255;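 active = mean inhibition above about 93%, with at least 55% of replicates each passing it, limit read from the data, passing the limit was not always enough; inconclusive = only one of those two conditions holds; inactive = neither condition holds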
GASC1 inh: KDM4C (human) demethylase inhibition; GST-KDM4C 2-372, H3K9me3 peptide, LANCE TR-FRET; 96,000 tested, 0.15% active; AID 720574; inhibition, % at 12.5 µM;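 active = mean replicate inhibition above about 25%, with at least 55% of replicates also reaching it, limit read from the data, passing the limit was not always enough; inconclusive = only one of those two conditions met; inactive = neither condition met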
Target sequence (Q9H3R0 2-372 limits assumed): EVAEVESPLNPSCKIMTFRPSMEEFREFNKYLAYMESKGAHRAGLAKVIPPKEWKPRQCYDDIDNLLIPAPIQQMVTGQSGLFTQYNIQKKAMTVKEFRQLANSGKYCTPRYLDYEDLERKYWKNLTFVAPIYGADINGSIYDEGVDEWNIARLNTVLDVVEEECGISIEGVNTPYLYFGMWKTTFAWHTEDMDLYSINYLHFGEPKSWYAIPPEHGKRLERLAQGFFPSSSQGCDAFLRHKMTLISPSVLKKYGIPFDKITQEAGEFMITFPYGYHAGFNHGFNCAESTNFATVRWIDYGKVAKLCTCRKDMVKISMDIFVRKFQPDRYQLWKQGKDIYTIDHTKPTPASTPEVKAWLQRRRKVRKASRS
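System: N-terminal GST-fused human GASC-1 (KDM4C) fragment, residues 2-372 / Amount: 10 nM GST-KDM4C in enzyme reaction / Also added: H3K9me3 peptide with Fe(II)/2OG / Times: 30 min demethylation and 1 h detection at room temperature / Signal: LANCE TR-FRET / Read-out basis: Fall in 671/618 emission ratio as inhibition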
IDH1 R132H inh: inhibitors of human IDH1 R132H; IDH1 R132H reductase, diaphorase/resazurin fluorescence, 60 min; AID 624101; inhibition, % at 10 µM; 70,000 tested, 0.18% active; in the data active = inhibition above about 34%; inconclusive = no clear call, values can overlap the other calls; inactive = below about 11%;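 also: 0% = DMSO and 100% = no enzyme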
T cruzi growth-2: blocks T. cruzi growth in NIH3T3 host cells; T. cruzi beta-gal in NIH3T3, GalScreen luminescence, 90 h; 5,600 tested, 72% active; AID 651739; inhibition, % at 8.35 µM; shares compounds with T cruzi growth-1;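 active = mean replicate inhibition above about 95% and at least 55% of replicates individually reaching it, limit read from the data; inconclusive = only one of the two criteria is met; inactive = neither criterion is met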
T cruzi growth-3: blocks T. cruzi growth in NIH3T3 host cells; shares compounds with T cruzi growth-1; T. cruzi beta-gal in NIH3T3, GalScreen luminescence, 90 h; inhibition, % at 2.09 µM; 5,600 tested, 21% active; AID 651740;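 active = mean inhibition above about 95%, with at least 55% of replicates also reaching it, limit read from the data; inconclusive = meets just one of the two conditions; inactive = meets neither condition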;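 also: plate controls were neutral control median for no effect and positive control median for full effect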
NIH3T3 tox: cytotoxicity in mouse NIH/3T3 fibroblasts; shares compounds with T cruzi growth-1; 5,600 tested, 14% active; cytotoxicity (signal decrease), % at 8.35 µM; NIH/3T3 viability, CellTiter-Glo ATP luminescence, 90 h;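 active = mean signal decrease across replicates above about 35% based on untreated-well scatter, with enough replicates individually passing, limit read from the data; inconclusive = no rule stated though some were filed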;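 also: 0% = median of neutral control wells and 100% = median of positive control wells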
3T3 cytotox 2: NIH/3T3 (mouse) viability loss; 5,600 tested, 56% active; inhibition, % at 24.9 µM; NIH/3T3 viability, CellTiter-Glo ATP luminescence, 90 h; shares compounds with T cruzi growth-1;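 active = mean loss of cell viability signal at or above a set limit, and enough replicates individually reaching it; inconclusive = meets only the mean limit or only the replicate share; inactive = meets neither condition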;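 also: 0% = median of neutral control wells and 100% = median of positive control wells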
The depositor's hits bear a star; ? = inconclusive; . = no result shown. Many of the other results were omitted from the sample, so hits are more common in it than they were.

SMILES	T cruzi growth-1	GASC1 inh	IDH1 R132H inh	T cruzi growth-2	T cruzi growth-3	NIH3T3 tox	3T3 cytotox 2
N#C[C@@H]1N[C@H](CO)[C@@H]1c1ccc(C#Cc2ccccc2F)cc1	78.7	-1.4	.	.	.	.	.
Cc1ccc(NC(=O)CSc2nc(C)cc(-c3ccccc3)n2)cc1	.	.	-0.8	.	.	.	.
Cc1cccc(NC(=O)CSc2nnc(-c3cccs3)n2-c2ccccc2)c1	.	.	-0.2	.	.	.	.
COc1ccc(S(=O)(=O)N[C@@H]2C=C[C@@H](CC(=O)N3CCC(Cc4ccccc4)CC3)O[C@H]2CO)cc1	?	-0.7	-0.4	64.9	-6.7	-6.7	31.7*
Cc1ccc(-c2csc3nnc(SCC(=O)Nc4ccc(Cl)cc4)n23)cc1	.	.	-0.8	.	.	.	.
O=C(CCCCCCC(=O)Nc1ccccc1O)N/N=C/c1ccc(-c2cccc(Cl)c2)o1	.	.	0.0	.	.	.	.
COc1ccc(Cl)cc1NC(=O)CSc1nnc(-c2cccc(C)c2)n1C	.	.	-0.2	.	.	.	.
N#Cc1c(NC(=O)CSc2ncccn2)sc2c1CCCC2	.	.	0.3	.	.	.	.
Cc1onc(-c2ccccc2Cl)c1C(=O)NCCc1ccc(S(N)(=O)=O)cc1	.	.	1.0	.	.	.	.
C[C@H]1CN([C@@H](C)CO)C(=O)c2cc(C#Cc3ccccc3F)cnc2O[C@@H]1CN(C)C(=O)Cc1ccccc1	58.7	0.8	.	.	.	.	.
C[C@@H]1CCCCO[C@H](CN(C)C(=O)Nc2ccc(C(F)(F)F)cc2)[C@@H](C)CN([C@H](C)CO)C(=O)c2cc(NC(=O)c3ccncc3)ccc2O1	46.3	.	.	.	.	.	.
COc1cccc(-c2cnc3c(c2)C(=O)N([C@@H](C)CO)C[C@H](C)[C@@H](CN(C)Cc2ccccc2)O3)c1	59.1	1.5	-0.2	.	.	.	.
CO[C@H]1CN(C)C(=O)c2cc(NC(=O)c3nc4ccccc4s3)ccc2OC[C@@H](C)N(Cc2ccncc2)C[C@H]1C	94.0	0.4	9.9	.	.	.	.
Cn1c(=O)c2c(nc(NCc3cccnc3)n2Cc2c(F)cccc2Cl)n(C)c1=O	.	.	0.1	.	.	.	.
CC(Sc1nc(-c2ccccc2)cc(-c2ccccc2)n1)C(=O)Nc1ccccc1 (stereo not given)	.	.	0.2	.	.	.	.
N#Cc1cccc(-c2ccc([C@H]3[C@@H](CO)N4CCCCN(C(=O)Nc5ccc(F)cc5)C[C@H]34)cc2)c1	83.5	0.5	.	.	.	.	.
COc1ccccc1-c1ccc2c(c1)[C@H]1[C@H](CCN1C(=O)C1CCOCC1)[C@@H](CO)N2	99.8*	0.0	.	106.3*	88.2	-4.9	-29.5
O=C(C[C@H]1CC[C@H]2[C@@H](COC[C@H](O)CN2Cc2cc(F)ccc2F)O1)NCc1ccc(Cl)cc1	?	0.7	.	40.5	11.0	2.6	17.4
CO[C@H](CN(C)C(=O)Nc1ccc(C(F)(F)F)cc1)[C@H](C)CN(Cc1ccccc1Cl)[C@@H](C)CO	114.0*	-0.4	-0.2	101.1*	99.7*	50.0*	104.2*
COc1ccc(-c2ccc([C@@H]3[C@H](CO)N4CCCCN(C(=O)NC(C)C)C[C@@H]34)cc2)cc1	109.4*	0.7	.	108.4*	67.0	9.6	45.2*
COc1cccc(-c2ccc3c(c2)[C@H]2[C@H](CCN2C(=O)c2ccc4c(c2)OCO4)[C@H](CO)N3C)c1	35.4	-3.2	.	.	.	.	.
C[C@@H]1CN([C@@H](C)CO)S(=O)(=O)c2ccc(C3=CCCC3)cc2O[C@@H]1CN(C)Cc1cccnc1	99.6*	-1.2	.	?	32.9	?	46.1*
CCCC#Cc1ccc2c(c1)O[C@@H](CN(C)C(=O)c1ccncc1)[C@H](C)CN([C@H](C)CO)S2(=O)=O	82.2	-1.5	-0.3	.	.	.	.
COc1cccc(-c2ccc3c(c2)[C@@H]2[C@@H](CCN2C(=O)C2CCOCC2)[C@H](CO)N3)c1	110.5*	-0.3	.	90.3	52.0	-14.9	-5.8
C[C@H](CO)N1C[C@H](C)[C@H](CN(C)Cc2ccc(Oc3ccccc3)cc2)Oc2ccc(N(C)C)cc2CC1=O	65.3	0.1	.	.	.	.	.
SMILES	T cruzi growth-1	GASC1 inh	IDH1 R132H inh	T cruzi growth-2	T cruzi growth-3	NIH3T3 tox	3T3 cytotox 2
CC(=O)Nc1ccc(NC(=O)CN(c2ccc(C)c(Cl)c2)S(C)(=O)=O)cc1	.	.	-0.2	.	.	.	.
C[C@@H]1CN([C@H](C)CO)S(=O)(=O)c2ccc(-c3ccncc3)cc2O[C@H]1CN(C)Cc1cncnc1	106.6*	-2.1	0.3	97.4*	93.2	14.5	53.3*
Cc1c(CC(=O)O)c(=O)oc2cc(OCC(=O)O)ccc12	.	.	0.5	.	.	.	.
C[C@H]1CCCCO[C@@H](CN(C)C(=O)Nc2ccc(C(F)(F)F)cc2)[C@@H](C)CN([C@@H](C)CO)C(=O)c2cc(NS(=O)(=O)c3ccc(F)cc3)ccc2O1	87.3	0.5	.	.	.	.	.
CO[C@H]1CN(C)C(=O)c2ccc(NC(=O)C3CC3)cc2OC[C@H](C)N(C(=O)c2cccnc2)C[C@@H]1C	112.1*	1.4	0.2	-186.2	22.0	-6.6	-17.4
C[C@@H]1CN([C@H](C)CO)C(=O)c2cc(C#Cc3ccccc3F)cnc2O[C@H]1CN(C)S(=O)(=O)c1ccccc1F	114.3*	-0.7	-5.9	110.4*	90.2	39.3*	?
C[C@@H]1CN([C@@H](C)CO)S(=O)(=O)c2ccc(C3=CCCC3)cc2O[C@H]1CN(C)Cc1cccnc1	?	-0.4	76.8*	105.2*	99.3*	47.2*	45.8*
N=c1c2cnn(-c3ccccc3)c2ncn1/N=C/c1ccc(Cl)cc1	.	.	-0.2	.	.	.	.
CN(C)C(=O)C[C@H]1C[C@H]2c3cc(NC(=O)Nc4ccccc4F)ccc3O[C@H]2[C@H](CO)O1	-15.6	1.6	-1.8	.	.	.	.
Cc1ccc(S(=O)(=O)N[C@H]2C=C[C@H](CC(=O)N3CCC(Cc4ccccc4)CC3)O[C@H]2CO)cc1	124.9*	-0.9	-0.2	102.8*	-4.5	-1.4	8.5
CCCNC(=O)N1[C@@H](CO)[C@@H](c2ccccc2)[C@@H]1CNC(=O)c1cccc(F)c1	122.3*	-1.5	.	81.0	-9.5	5.5	39.9*
CC(C)NC(=O)N1[C@H](CO)[C@@H](c2ccc(C#CC3CC3)cc2)[C@@H]1C#N	?	0.0	.	107.0*	76.9	-5.0	9.1
Cn1c(SCC(=O)Nc2cccc3ccccc23)nnc1-c1cccs1	.	.	0.6	.	.	.	.
CC(=O)OC1/C=C(/C(=O)O)CC/C=C(/C)C(=O)/C=C\C1(C)C (stereo not given)	.	.	1.0	.	.	.	.
C[C@@H]1CN([C@H](C)CO)S(=O)(=O)c2ccc(-c3ccncc3)cc2O[C@@H]1CN(C)Cc1ccncc1	94.7	1.8	.	.	.	.	.
CCn1c(NCc2ccccc2O)nc2ccccc21	.	.	-0.5	.	.	.	.
CCc1ccccc1NC(=O)CN(C)S(=O)(=O)c1ccc(Br)cc1	.	.	-0.5	.	.	.	.
